Our source for the inhibition and Activity values is ChEMBL document CHEMBL2062448, “A substituted 3,4-dihydropyrimidinone derivative (compound D22) prevents inflammation mediated neurotoxicity; role in microglial activation in BV-2 cells” (Bioorg Med Chem Lett, 2012).

SMILES strings stand for the structures. Calls of active or inactive are those of the source. The calls are words filed in the database; no cut-off is given here.

For series [1], the system named is BV-2. The experiment in a line: Antineuroinflammatory activity in […] cells assessed as inhibition of LPS-induced nitric oxide production at 5 to 20 uM treated 30 mins before LPS challenge measured after 24 hrs by Griess reaction. It is filed as functional, cell-based. The method, boiled down:
(§1)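 BV-2 cells at 3 × 10⁴ cells/well in DMEM with 5% FBS at 37 °C, 5% CO₂. Cells were pretreated 30 min, then given LPS 100 ng/ml for 24 h. Supernatant was mixed 1:1 with Griess reagent (1% sulfanilamide, 0.1% naphthylethylenediamine in 5% phosphoric acid). Absorbance at 570 nm was read after 10 min against a sodium nitrite standard.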

Series [2] relates to BV-2. The series can be described thus: Antineuroinflammatory activity in […] cells assessed as inhibition of LPS-induced nitric oxide production at 10 uM treated 30 mins before LPS challenge measured after 24 hrs by Griess reaction. The format is functional. The method, boiled down: as §1
For series [3], the system named is N2a. The series can be described thus: Antineuroinflammatory activity in LPS-stimulated […] cells in conditioned media assessed as recovery of Bcl-2 expression in […] cells treated 30 mins before LPS challenge measured at 5 to 20 uM after 24 hrs by Western blot analysis. It is filed as functional, cell-based. A digest of the protocol:
(§2)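 BV-2 cells pretreated with 5, 10 or 20 µM for 30 min, then LPS 100 ng/ml for 24 h. Conditioned media were collected and applied to N2a cells for 24 h. Lysates were run on 8–12% SDS-PAGE and transferred to nitrocellulose. Blots were probed 12 h with primary antibodies (cleaved caspase-3, Bax, Bcl-2), then HRP secondary 1 h at room temperature, ECL detection and densitometry. Mean ± S.E.M. of three independent experiments.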

The test system of series [4] is BV-2. The series can be described thus: Antineuroinflammatory activity in […] cells assessed as inhibition of LPS-induced iNOS expression at 5 to 20 uM after 6 hrs by Western blot analysis. The format is functional, cell-based. A digest of the protocol:
(§3)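 BV-2 cells exposed to LPS 100 ng/ml with or without 5–20 µM for 6 h. Lysates were run on 8–12% SDS-PAGE and transferred to nitrocellulose. Blots were probed 12 h for iNOS or COX-2, then HRP secondary 1 h at room temperature, ECL detection and densitometry. Three independent experiments.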

The test system of series [5] is BV-2. The experiment in a line: Inhibition of LPS-induced ERK kinase phosphorylation in […] cells after 30 mins by Western blot analysis. It is filed as cell-based. The method, boiled down:
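BV-2 cells exposed to LPS 100 ng/ml with or without 5–20 µM for 30 min. Lysates were run on 8–12% SDS-PAGE and transferred to nitrocellulose. Blots were probed 12 h for phospho-p38, -JNK or -ERK, then HRP secondary 1 h at room temperature, ECL detection and densitometry.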

Series [6] relates to N2a. The series can be described thus: Antineuroinflammatory activity in LPS-stimulated […] cells in conditioned media assessed as inhibition of […] cell death treated 30 mins before LPS challenge measured after 24 hrs by MTT assay. It is filed as functional, cell-based. A digest of the protocol:
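BV-2 cells (DMEM, 5% FBS) pretreated with 5, 10 or 20 µM for 30 min, then LPS 100 ng/ml for 24 h. Conditioned media were transferred to N2a cells (DMEM, 10% FBS) for 24 h, and N2a viability was read by MTT. Mean ± S.E.M. of three independent experiments; one-way ANOVA with Tukey post test.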

The test system of series [7] is BV-2. The experiment in a line: Antineuroinflammatory activity in […] cells assessed as inhibition of LPS-induced IL-1beta production treated 30 mins before LPS challenge measured after 24 hrs by ELISA. The format is functional, cell-based. The method, boiled down:
(§4)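 BV-2 cells plated at 1.5 × 10⁶ cells/well and pretreated for 30 min. Cells were then exposed to LPS 100 ng/ml for 24 h. IL-1β and TNF-α in culture medium were quantified by immunoassay kit. Mean ± S.E.M. of three independent experiments.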

In series [8] the test system is N2a. The series can be described thus: Antineuroinflammatory activity in LPS-stimulated […] cells in conditioned media assessed as inhibition of DNA fragmentation in […] cells treated 30 mins before LPS challenge measured after 24 hrs by Gel electrophoresis. It is filed as functional, cell-based. A digest of the protocol: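 BV-2 cells pretreated with 5, 10 or 20 µM for 30 min, then stimulated with LPS 100 ng/ml for 24 h. Conditioned media were applied to N2a cells for 24 h. Cells were scraped and pelleted at 7500 rpm for 5 min. DNA fragmentation was resolved by gel electrophoresis alongside vehicle CM and LPS-with-vehicle CM lanes.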

Series [9] deals with N2a. The series can be described thus: Antineuroinflammatory activity in LPS-stimulated […] cells in conditioned media assessed as inhibition of caspase-3 activation in […] cells treated 30 mins before LPS challenge measured at 5 to 20 uM after 24 hrs by Western blot analysis. It is filed as functional, cell-based. The method, boiled down:
as §2

In series [10] the test system is BV-2. The series can be described thus: Antineuroinflammatory activity in […] cells assessed as inhibition of LPS-induced COX2 expression at 5 to 20 uM after 6 hrs by Western blot analysis. The format is functional, cell-based. The method, boiled down:
as §3

For series [11], the system named is c-Jun N-terminal kinase, JNK (Mus musculus). The series can be described thus: Inhibition of LPS-induced JNK kinase phosphorylation in mouse BV2 cells after 30 mins by Western blot analysis. As to conditions: BV-2.
Series [12] deals with BV-2. The series can be described thus: Antineuroinflammatory activity in […] cells assessed as inhibition of LPS-induced TNFalpha production treated 30 mins before LPS challenge measured after 24 hrs by ELISA. The format is functional, cell-based. The method, boiled down: as §4
The subject of series [13] is MAP kinase p38 (Mus musculus). The experiment in a line: Inhibition of LPS-induced p38 kinase phosphorylation in mouse BV2 cells after 30 mins by Western blot analysis. As to conditions: BV-2.
In series [14] the test system is BV-2. The experiment in a line: Cytotoxicity against LPS-induced […] cells assessed as cell viability after 24 hrs by MTT assay. It is filed as cell-based. As to conditions: bv-2, 24 h. The method, boiled down: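 BV-2 viability measured by MTT after 30 min pretreatment with 5, 10 or 20 µM, followed by LPS 100 ng/ml for 24 h. Mean ± S.E.M. of three independent experiments.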

Series [15] relates to BV-2. The experiment in a line: Antineuroinflammatory activity in […] cells assessed as inhibition of LPS-induced PGE2 production at 5 to 20 uM treated 30 mins before LPS challenge measured after 24 hrs by competitive enzyme immunoassay. The format is functional, cell-based. A digest of the protocol: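 BV-2 cells plated at 1.5 × 10⁶ cells/well and pretreated with 5, 10 or 20 µM for 30 min. LPS 100 ng/ml was then added for 24 h. PGE₂ in medium was measured by competitive enzyme immunoassay kit. Mean ± S.E.M. of three independent experiments.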

Series [16] relates to N2a. The experiment in a line: Antineuroinflammatory activity in LPS-stimulated […] cells in conditioned media assessed as inhibition of Bax expression in […] cells treated 30 mins before LPS challenge measured at 5 to 20 uM after 24 hrs by Western blot analysis. The format is functional, cell-based. A digest of the protocol:
as §2

`CCOC(=O)C1=C(C)NC(=O)NC1c1cc(Cl)ccc1O` (stereo not drawn): the inhibition result in series [1] was “Active”.
As to `CCOC(=O)C1=C(C)NC(=O)NC1c1cccc(Oc2ccccc2)c1` (stereo not drawn), in series [1], the inhibition result is “Active”.
Regarding `O=c1cc(-c2ccccc2)oc2cc(O)cc(O)c12`, the inhibition result in series [2] is “Active”.
As for `CCOC(=O)C1=C(C)NC(=S)NC1c1cccc(Oc2ccccc2)c1` (stereo not drawn), the result in [3] was Active. The inhibition at 10 µM in [2] (Mus musculus, BV-2, read-out: INH) was found to be 51%. Further, the inhibition entry in series [4], in series [6], in series [8], in [9], in series [10] and in series [15] was “Active” each time. In addition, the inhibition entry in [16] is “Active”. For the same compound, the inhibition entry in series [5], in series [7], in series [11], in series [12] and in series [13] was “Dose-dependent effect” in each case. Further, the Activity result in series [14] is recorded as “Non-toxic”.
